{
  "source": "paper PMC3674282",
  "about": "(Nature Communications, 2013)",
  "key": {"[1]": {"target": "human α7 nAChRs (Homo sapiens, UniProt P36544)", "sequence (P36544 23-502)": "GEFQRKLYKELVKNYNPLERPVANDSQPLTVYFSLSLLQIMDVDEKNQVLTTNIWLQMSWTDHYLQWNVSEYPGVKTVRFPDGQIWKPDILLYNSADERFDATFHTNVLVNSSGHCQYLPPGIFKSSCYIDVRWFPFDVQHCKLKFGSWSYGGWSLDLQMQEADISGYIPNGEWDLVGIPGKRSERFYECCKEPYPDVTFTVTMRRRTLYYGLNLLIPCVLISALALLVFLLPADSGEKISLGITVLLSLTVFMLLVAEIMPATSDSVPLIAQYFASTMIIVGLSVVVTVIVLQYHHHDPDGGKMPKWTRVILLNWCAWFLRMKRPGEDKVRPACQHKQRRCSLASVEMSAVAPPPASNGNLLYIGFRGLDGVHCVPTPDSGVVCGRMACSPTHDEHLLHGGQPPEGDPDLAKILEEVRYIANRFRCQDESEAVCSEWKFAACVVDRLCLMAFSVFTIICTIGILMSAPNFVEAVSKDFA", "experiment": "electrophysiology on Xenopus oocytes expressing human α7 nAChR", "type": "cell-based"}, "[2]": {"target": "T1, Ac-AChBP (Aplysia californica, UniProt Q8WSF8)", "T1 sequence (Q8WSF8 20-236)": "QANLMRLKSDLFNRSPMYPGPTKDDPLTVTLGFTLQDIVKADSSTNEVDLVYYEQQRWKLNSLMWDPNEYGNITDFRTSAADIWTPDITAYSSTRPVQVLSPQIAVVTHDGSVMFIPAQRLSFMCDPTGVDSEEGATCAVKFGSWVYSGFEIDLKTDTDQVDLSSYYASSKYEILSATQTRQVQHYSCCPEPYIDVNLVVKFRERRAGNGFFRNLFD", "experiment": "isothermal titration calorimetry", "type": "binding", "settings": "25°, PBS", "in_short": "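The protein was dialysed into PBS and the test compound was dissolved in the same buffer. Titrations ran on a VP-ITC microcalorimeter at 25°. Heat of dilution from ligand titrated into buffer alone was subtracted as background. Data were fitted by non-linear least squares to a one-set-of-sites model.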"}, "[3]": {"target": "T1, Ac-AChBP", "experiment": "affinity by tryptophan fluorescence quenching", "type": "binding", "in_short": "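Untagged wild-type Ac-AChBP, purified from Sf21 insect cells, at 1 μM in binding sites, equilibrated with a dilution series of test compound for 1 h. Tryptophan fluorescence read on a plate reader: excitation 280 nm, emission 340 nm (slit 8 nm). Data normalised and pKi obtained by fitting a sigmoidal dose–response curve.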"}, "[4]": {"experiment": "solubility", "type": "physicochemical", "settings": "in words"}, "[5]": {"target": "T1, Ac-AChBP", "experiment": "titration of AO with Ac-AChBP by AO fluorescence quenching", "type": "binding", "settings": "AO 100 μM titrated with Ac-AChBP, absence of nicotine", "in_short": "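Test compound at 100 μM was titrated with increasing Ac-AChBP. Its own fluorescence was monitored with excitation at 495 nm and emission at 525 nm (slit 10 nm). A competition arm, where indicated, included 1 mM nicotine.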"}, "[6]": {"target": "T1, Ac-AChBP", "experiment": "biochemical", "type": "binding"}, "[7]": {"target": "human α7 nAChR (Homo sapiens, UniProt P36544)", "sequence (P36544 23-502)": "as the sequence (P36544 23-502) above", "experiment": "radioligand displacement", "type": "binding", "in_short": "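SH-SY5Y neuroblastoma cells expressing human α7 nAChR were washed three times, stored as frozen pellets at −80 °C, then resuspended in ice-cold buffer and sonicated. Incubation used PBS/20 mM Tris pH 7.4/0.05% Tween, test compound at 10−3–10−11 M and [3H]MLA at 2 nM final, for 1.5 h at room temperature with shaking and protected from light. Bound label was collected on PEI-pretreated GF/C filters, washed with ice-cold 50 mM Tris pH 7.4 and counted. Curves were fitted by non-linear least squares; mean±s.e.m. of ≥3 independent experiments.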"}, "[8]": {"target": "T1, Ac-AChBP", "experiment": "equilibrium titration of binding sites by tryptophan fluorescence quenching", "settings": "Ac-AChBP 20 μM binding sites", "in_short": "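Ac-AChBP (20 μM in binding sites) was titrated with rising test compound until quenching fell below 8%. Tryptophan emission was read at 340 nm with excitation at 280 nm. Stoichiometry came from a straight line fitted through the average of the plateau points.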"}, "[9]": {"target": "T2, Ac-AChBP Y193A (Aplysia californica, UniProt Q8WSF8, Y212A)", "T2 sequence (Q8WSF8 20-236 Y212A)": "T1 sequence (Q8WSF8 20-236) with Y193A", "experiment": "radioligand displacement on mutant Ac-AChBP Y193A", "type": "binding", "settings": "Y193 mutated to alanine"}, "[10]": {"target": "T3, Ac-AChBP Y186A (Aplysia californica, UniProt Q8WSF8, Y205A)", "T3 sequence (Q8WSF8 20-236 Y205A)": "T1 sequence (Q8WSF8 20-236) with Y186A", "experiment": "radioligand displacement on mutant Ac-AChBP Y186A", "type": "binding", "settings": "Y186 mutated to alanine"}},
  "note": "Numbering of substitutions follows the chain as printed.",
  "data": [
    {"smiles": "CN(C)c1ccc2cc3ccc(N(C)C)cc3nc2c1", "note": "[AO, acridine orange]", "values": [
      {"measurement": "IC50", "setting": "[1]", "value": 7.3, "unit": "µM"},
      {"measurement": "stoichiometric ratio (n) by ITC", "setting": "[2]; 0.5 mM ligand into 20 μM Ac-AChBP", "value": "3–4"},
      {"measurement": "Kd", "setting": "[2]; Kd by ITC", "value": 1.86, "unit": "µM"},
      {"measurement": "Ki", "setting": "[3]", "value": 1.58, "unit": "µM"},
      {"measurement": "solubility", "setting": "[4]", "value": "highly soluble"},
      {"measurement": "stoichiometric ratio at which Ac-AChBP quenched AO fluorescence", "setting": "[5]", "value": 0.3}
    ]},
    {"smiles": "Cc1cc(C)nc(C(=N)Nc2nc(-c3ccccn3)cc3ccccc23)n1", "note": "[VUF9432, 4,6-dimethyl-N-(3-(pyridin-2-yl)isoquinoline-1-yl)-pyrimidine-2-carboximidamide]", "values": [
      {"measurement": "effect on α7 nAChR expressed in oocytes", "setting": "[1]; data not shown", "value": "did not observe any effect"},
      {"measurement": "Ki", "setting": "[6]", "value": 11, "unit": "µM"},
      {"measurement": "pKi for α7 nAChR", "setting": "[7]; [3H]MLA displacement, radioligand not fully displaced", "value": "around five"},
      {"measurement": "displacement of [3H]MLA at the highest concentration tested", "setting": "[7]; highest concentration tested", "value": "not fully displaced"},
      {"measurement": "stoichiometric ratio ligand/AChBP (ligands per protomer/binding site)", "setting": "[8]", "value": "three"},
      {"measurement": "affinity for Ac-AChBP Y193A mutant", "setting": "[9]", "value": "loss of affinity"},
      {"measurement": "solubility", "setting": "[4]", "value": "not very soluble"},
      {"measurement": "affinity for Ac-AChBP Y186A mutant", "setting": "[10]", "value": "loss of affinity"}
    ]},
    {"smiles": "Nc1nc(-c2ccccn2)cc2ccccc12", "note": "[compound 2, 1-Amino-3-(2-pyridyl)isoquinoline]", "values": [
      {"measurement": "stoichiometric ratio ligand/AChBP (ligands per protomer/binding site)", "setting": "[8]", "value": "multiple copies"}
    ]},
    {"smiles": "Nc1nc(-c2cccnc2)cc2ccccc12", "note": "[compound 3, 1-Amino-3-(3-pyridyl)isoquinoline]", "values": [
      {"measurement": "stoichiometric ratio ligand/AChBP (ligands per protomer/binding site)", "setting": "[8]", "value": "multiple copies"}
    ]}
  ]
}
